Measurements collected from several papers.
Compare with care: the assays were run in different laboratories.
Sample: plasma

SMILES | host | route | dose | setting | AUC(0-inf) [µg·h/mL]
CC(C)(Sc1ccncc1-c1ccc(C#N)c2ccccc12)C(=O)O | male human | oral | 5 mg | single dose, fed, healthy volunteers | 0.0928
CCCOc1ccc([C@H]2CNC(=O)N2c2ccc3[nH]cnc3c2)cc1 | human | oral | 200 mg | single dose, fed, healthy volunteers | 2.31
CC(C)(O)c1ccccc1-c1ccc2[nH]c(/C=C/c3ccc(C(F)(F)F)cc3)nc2c1 | male human | oral | 15 mg | single dose, fasted | 5.19
Nc1ccc(-c2nc([C@H]3CCc4cc(-c5cc(Cl)ccc5-n5cnnn5)cc(=O)n43)c(F)[nH]2)c(F)n1 | human | oral | 80 mg | single dose, fed | 15.9
CN(C)CCCNC(=O)/C(=C/CCCCC(=O)NO)COc1cccc2ccccc12 | human | intravenous | 187.5 mg/m² | single dose | 30.7
CO[C@H]1CC[C@H](N2C(=O)CNc3ncc(-c4ccc(C(C)(C)O)nc4)nc32)CC1 | human | oral | 15 mg | patients | 0.378
COc1ccc(-n2nc(C(N)=O)c3c2C(=O)N(c2ccc(N4CCCCC4=O)cc2)CC3)cc1 | male human | oral | 25 mg | single dose | 3.41
CNC(=O)c1ccccc1Sc1ccc2c(/C=C/c3ccccn3)n[nH]c2c1 | human | oral | 5 mg | single dose, fasted | 0.197
CO[C@H]1/C=C\C=C(/C)C(=O)NC2=CC(=O)C(NCCN(C)C)=C(C[C@@H](C)C[C@H](OC)[C@H](O)[C@@H](C)/C=C(\C)[C@@H]1OC(N)=O)C2=O | human | intravenous | 27 mg/m² | patients, infusion | 4.14
CCc1cnn2c(NCc3ccc[n+]([O-])c3)cc(N3CCCC[C@H]3CCO)nc12 | human | intravenous | 9 mg/m² | patients | 0.795
CCc1nc2c(C)cc(N3CCN(CC(=O)N4CC(O)C4)CC3)cn2c1N(C)c1nc(-c2ccc(F)cc2)c(C#N)s1 | human | oral | 60 mg | single dose, fed, healthy volunteers | 2.4
O=C(Nc1c(Cl)cncc1Cl)c1ccc(OC(F)F)c(OCC2CC2)c1 | human | oral | 0.375 mg | multiple doses, once daily | 0.0814
FC(F)(F)c1ccc(CNc2ccc(Cc3c[nH]c4ncc(Cl)cc34)cn2)cn1 | male human | oral | 400 mg | single dose, healthy volunteers | 61.3
CC(C)[C@](O)(c1ccc2cc(OC(F)F)c(OC(F)F)cc2c1)c1c[nH]nn1 | female human | oral | 600 mg | single dose | 54.7
CC(C)n1cc(C#N)c2cc(-n3cc(C(=O)O)cn3)ccc21 | human | oral | 200 mg | single dose, fed | 44.3
CCCCC[C@H](O)CC[C@@H]1[C@H]2Cc3cccc(OCC(=O)O)c3C[C@H]2C[C@H]1O | human | inhaled | 18 µg | single dose, healthy volunteers | 0.00034
COc1ccc2[nH]c([S+]([O-])Cc3ncc(C)c(OC)c3C)nc2c1 (stereo not drawn) | male human | oral | 100 µg | – | 0.00246
O=C(/C=C/c1cccc(S(=O)(=O)Nc2ccccc2)c1)NO | human | intravenous | 2000 mg/m² | patients | 86.4
C[C@@]1(c2cc(NC(=O)c3ccc(C#N)cn3)ccc2F)C=CSC(N)=N1 | human | oral | 10 mg | single dose | 1.04
CC(=O)Oc1ccccc1C(=O)O | human | oral | 650 mg | healthy volunteers | 7.69
COc1ccc([C@@H]2CN(C(=O)[C@@H](O)CO)C[C@@]2(C)[C@@H](C)O)cc1OC1CN(c2ccc(C)cn2)C1 | human | oral | 5 mg | single dose, healthy volunteers | 1.85
Cn1cc(-c2ccc(S(=O)(=O)[C@@H]3C[C@@H](C(=O)NC4(C#N)CC4)N(C(=O)C4(C(F)(F)F)CC4)C3)c(C(F)(F)F)c2)cn1 | human | oral | 100 mg | single dose, fasted, healthy volunteers | 10.6
CCOc1cc2ncc(C#N)c(Nc3ccc(OCc4ccccn4)c(Cl)c3)c2cc1NC(=O)/C=C/[C@H]1CCCN1C | human | oral | 80 mg | single dose | 0.386
CS(=O)(=O)CCC#N | human | oral | 300 mg | single dose, fasted | 327
